One assay concerns Helicobacter pylori. As to the kind of experiment: Antibacterial activity against Helicobacter pylori 31A after 48 hrs by serial doubling dilution method. Format: functional. In a few lines: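 H. pylori strain 31 A (stomach ulcer isolate) in brain-heart infusion broth with 10% fetal bovine serum, grown in test tubes under 10% CO2, 5% O2 and 85% N2 at 37 °C. Serial doubling dilutions made in 10% aqueous DMSO and added as 10% of the medium, with 5% culture inoculum. Incubated 37 °C for 48 h. MIC taken as the lowest concentration with no visible growth.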

Another assay has as its system Bacillus subtilis. As to the kind of experiment: Antibacterial activity against Bacillus subtilis ATCC 6633 at 625 ug/mL after 24 hrs by conventional well agar method. Format: functional, organism-based.
Another assay concerns Micrococcus luteus. As to the kind of experiment: Antibacterial activity against Micrococcus luteus ATCC 9341 at 625 ug/mL after 24 hrs by conventional well agar method. It counts as functional, organism-based.
The next assay deals with Bacteroides fragilis. Kind of assay: Antibacterial activity against Bacteroides fragilis ATCC 25285 at 625 ug/mL after 24 hrs by conventional well agar method. It counts as functional, organism-based.
The test system of the next assay is Escherichia coli. Kind of assay: Antibacterial activity against Escherichia coli ATCC 10536 at 625 ug/mL after 24 hrs by conventional well agar method. Format: functional, organism-based.
For the next assay, the system named is Pseudomonas aeruginosa. Kind of assay: Antibacterial activity against Pseudomonas aeruginosa ATCC 9027 at 625 ug/mL after 24 hrs by conventional well agar method. It counts as functional, organism-based.
The test system of the next assay is Candida albicans. Kind of assay: Antifungal activity against Candida albicans ATCC 10231 at 625 ug/mL after 24 hrs by conventional well agar method. It counts as functional, organism-based.

In brackets after ≈: the same amount, converted by molar mass. Activity calls are given as the source filed them. The calls are words filed in the database; no cut-off is given here.

The MIC is the least concentration at which growth counts as inhibited.

In the assay on Helicobacter pylori, `C=C(C)[C@H]1Cc2c(ccc3c2O[C@@H]2COc4cc(OC)c(OC)cc4[C@]2(O)C3=O)O1` [ROTENOLONE] returned a minimum inhibitory concentration (MIC) of 1.3 µg/mL (≈ 3.17 µM). The result with Bacillus subtilis, in the assay with Micrococcus luteus, in the assay with Bacteroides fragilis, in the assay with Escherichia coli, with Pseudomonas aeruginosa and with Candida albicans was inactive.

Turning to `COc1cc2c(cc1OC)[C@@H]1C(=O)c3ccc4c(c3O[C@@H]1CO2)C=CC(C)(C)O4` [DEGUELIN], the lowest concentration to inhibit growth in the assay with Helicobacter pylori (MIC) was 0.6 µg/mL (≈ 1.52 µM). Further, the outcome with Bacillus subtilis, in the assay on Micrococcus luteus, in the assay with Bacteroides fragilis, in the assay with Escherichia coli, in the assay with Pseudomonas aeruginosa and with Candida albicans was inactive.

In the assay with Helicobacter pylori, `C=C(C)[C@H]1Cc2c(ccc3c(=O)c4c(oc23)COc2cc(OC)c(OC)cc2-4)O1` [DEHYDROROTENONE] gave an MIC of 9.8 µg/mL (≈ 25 µM). The outcome in the assay on Bacillus subtilis, in the assay with Micrococcus luteus, in the assay with Bacteroides fragilis, with Escherichia coli, in the assay on Pseudomonas aeruginosa and in the assay on Candida albicans was inactive.

`COc1cc2c(cc1OC)Oc1c(oc3c4c(ccc3c1=O)OC(C)(C)C=C4)CO2` came in with an MIC against Helicobacter pylori of 4 µg/mL (≈ 9.79 µM). The result in the assay on Bacillus subtilis, in the assay with Micrococcus luteus, in the assay with Bacteroides fragilis, with Escherichia coli, in the assay on Pseudomonas aeruginosa and in the assay on Candida albicans was inactive.

The compound `COc1cc2c(cc1OC)[C@@H]1C(=O)c3ccc4occc4c3O[C@@H]1CO2` [ELLIPTONE] showed an MIC against Helicobacter pylori of 3 µg/mL (≈ 8.51 µM). The outcome with Bacillus subtilis, with Micrococcus luteus, in the assay with Bacteroides fragilis, with Escherichia coli, in the assay on Pseudomonas aeruginosa and with Candida albicans was inactive.

Regarding `COc1cc2c(cc1OC)[C@]1(O)C(=O)c3ccc4c(c3O[C@@H]1CO2)C=CC(C)(C)O4` [TEPHROSIN], the lowest concentration to inhibit growth in the assay with Helicobacter pylori (MIC) was 0.3 µg/mL (≈ 0.731 µM). Also, the outcome with Bacillus subtilis, with Micrococcus luteus, in the assay on Bacteroides fragilis, with Escherichia coli, in the assay on Pseudomonas aeruginosa and with Candida albicans was inactive.

For `COc1cc2c(cc1OC)[C@@H]1C(=O)c3c(O)cc4c(c3O[C@@H]1CO2)C=CC(C)(C)O4` [TOXICAROL], in the assay on Helicobacter pylori, inhibition of growth (MIC) required 0.3 µg/mL (≈ 0.731 µM). Also, the result in the assay with Bacillus subtilis, with Micrococcus luteus, in the assay on Bacteroides fragilis, in the assay with Escherichia coli, in the assay with Pseudomonas aeruginosa and in the assay with Candida albicans was inactive.

Regarding `CC[C@H]1OC(=O)[C@H](C)[C@@H](O[C@H]2C[C@@](C)(OC)[C@@H](O)[C@H](C)O2)[C@H](C)[C@@H](O[C@@H]2O[C@H](C)C[C@H](N(C)C)[C@H]2O)[C@](C)(OC)C[C@@H](C)C(=O)[C@H](C)[C@@H](O)[C@]1(C)O` [CLARITHROMYCIN], the minimal inhibitory concentration (MIC) in the assay on Helicobacter pylori was 0.05 µg/mL (≈ 0.0668 µM). Further, the outcome with Bacillus subtilis, in the assay with Micrococcus luteus, in the assay on Bacteroides fragilis, in the assay with Escherichia coli, in the assay on Pseudomonas aeruginosa and in the assay with Candida albicans was inactive.

Turning to `COc1cc2c(cc1OC)-c1c(oc3c4c(ccc3c1=O)OC(C)(C)C=C4)CO2` [DEHYDRODEGUELIN], inhibition of growth against Helicobacter pylori (MIC) required 4 µg/mL (≈ 10.2 µM). The result in the assay with Bacillus subtilis, in the assay with Micrococcus luteus, in the assay with Bacteroides fragilis, in the assay on Escherichia coli, in the assay with Pseudomonas aeruginosa and with Candida albicans was inactive.

As for `COc1cc2c(cc1OC)[C@@H]1C(=O)c3ccc4c(c3O[C@@H]1CO2)[C@H](O)[C@@H](O)C(C)(C)O4` [DERRISIN], the minimal inhibitory concentration (MIC) in the assay on Helicobacter pylori amounted to 85 µg/mL (≈ 198 µM). Also, the result with Bacillus subtilis, in the assay on Micrococcus luteus, in the assay on Bacteroides fragilis, in the assay on Escherichia coli, in the assay on Pseudomonas aeruginosa and in the assay with Candida albicans was inactive.

Turning to `C=C(C)[C@H]1Cc2c(ccc3c2O[C@@H]2COc4cc(OC)c(OC)cc4[C@@H]2C3=O)O1` [ROTENONE], the minimum inhibitory concentration (MIC) against Helicobacter pylori stood at 1.3 µg/mL (≈ 3.3 µM). For the same compound, the result in the assay with Bacillus subtilis, in the assay with Micrococcus luteus, in the assay on Bacteroides fragilis, in the assay with Escherichia coli, in the assay on Pseudomonas aeruginosa and with Candida albicans was inactive.

In turn, `COc1cc2c(cc1OC)[C@]1(O)C(=O)c3ccc4c(c3O[C@@H]1CO2)[C@H](O)[C@@H](O)C(C)(C)O4` registered an MIC with Helicobacter pylori greater than 88 µg/mL. The result in the assay on Bacillus subtilis, in the assay on Micrococcus luteus, with Bacteroides fragilis, with Escherichia coli, with Pseudomonas aeruginosa and in the assay on Candida albicans was inactive.
